Many of the other results were omitted from the sample, so hits are more common in it than they were.
HCT116 PTEN-null = growth suppression of PTEN-null HCT116, primary screen, cell-based, CellTiter-Glo. HCT116 PTEN-null viability, 60 h; hits give low values. viability, % at 10 µM. actives 1.2% (n = 140,000). AID 827, 2007;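 active means viability at or below a set limit, 4 SD under the median of all tested compounds, cut at about 3.7% in these data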;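 further: PTEN knockout HCT116 line with beta catenin targeted HCT116 as companion control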
HUVEC prolif 384 = inhibitors of HUVEC proliferation, primary screen, cell-based, 384-well; viability, % at 10 µM (by protocol); actives 1.1% (n = 86,000); CellTiter-Glo luminescence, 72 h; hits give low values;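 active means viability at or below 30%; inactive means viability above 30%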;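 further: 100% = median luminescence of DMSO-only cell control wells on each plate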
HCT116 bCat-KO = primary screen for growth suppressors in beta-catenin knockout HCT116 cells (colon tumor, human). HCT116 beta-catenin knockout viability, CellTiter-Glo, 60 h; hits give low values. actives 1.5% (n = 140,000). viability, % at 10 µM;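 active means viability at or under a set limit, the compound median less 4 SD, cut at about 6% in these data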;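 further: 0% = Hyamine 1622 control at 20 µM and 100% = untreated cell control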
Fibroblast inh = antiproliferative effect on LL 47 fibroblasts – human, LL 47 cells, CellTiter-Glo luminescence, primary screen. viability, % at 10 µM. actives 1.1% (n = 85,000). LL 47 human lung fibroblast viability, ATP luminescence; hits give low values;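 active means viability at or below 50% in the single dose screen; inactive means viability above 50%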;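 further: compound exposure lasted 72 h before the ATP readout; 100% = median luminescence of untreated cell-only wells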
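Test system: LL 47 human lung fibroblasts; Quantity: 1,150 cells/well; Buffer or medium: IMEM plus 15% FBS; Dosing: tenfold compound dosing solution, DMSO at 0.1%; Timing: overnight cell rest, 72 h compound treatment at 37 °C; Detection: ATP-based CellTiter-Glo luminescent readout; Read-out basis: viability percentage against median untreated-cell control; Controls: cell-only wells, no compound.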
H69AR inhibit = proliferation blockers of H69AR lung cancer cells, primary screen, cell-based, human, 86K library. H69AR lung tumor viability, ATP luminescence, 72 h; hits give low values. viability, % at 10 µM. actives 6% (n = 85,000);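 active means viability at or below 40%; inactive means viability above 40%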;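 further: multidrug resistant small cell line overexpressing MRP-1 efflux transporter; 100% = mean luminescence of untreated control wells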
* = called active by the depositor.

CCOC(=O)N1CCN(S(=O)(=O)c2ccc(C(=O)Nc3nc4ccc(F)cc4s3)cc2)CC1 was read as HCT116 PTEN-null 69.1, HUVEC prolif 384 47.2, HCT116 bCat-KO 37.6, Fibroblast inh 28.6* and H69AR inhibit 22.6*.
`CCOC(=O)N1CCC(NC(=O)C2CCC(CNS(=O)(=O)c3ccc(OC)cc3)CC2)CC1` (configuration not stated) gave HCT116 PTEN-null 95.1, HUVEC prolif 384 73.3, HCT116 bCat-KO 92.2 and H69AR inhibit 6.0*.
`O=C(Nc1cccc(-c2nc3ccccc3o2)c1)c1ccc(N2C(=O)C3C4C=CC(C4)C3C2=O)cc1` (configuration not stated) gave HCT116 PTEN-null 47.3, HUVEC prolif 384 57.7, HCT116 bCat-KO 53.2, Fibroblast inh 72.5 and H69AR inhibit 39.0*.
For CN(CC(=O)Nc1nc2ccccc2s1)S(=O)(=O)c1ccc(Br)cc1 the results were HCT116 PTEN-null 62.1, HUVEC prolif 384 83.8, HCT116 bCat-KO 82.8, Fibroblast inh 91.1 and H69AR inhibit 95.5.
`Cc1ccc(NC(=O)c2cccc(S(=O)(=O)N(C)c3ccccc3)c2)cc1S(=O)(=O)N1CCOCC1` gave HCT116 PTEN-null 63.0 and HCT116 bCat-KO 59.8.
Screening C=C(C)CNC(=S)Nc1sc2c(c1C(=O)OCC)CC(C)(C)OC2 returned HCT116 PTEN-null 95.3 and HCT116 bCat-KO 86.0.
C=C(C)C(=O)OC1(C(F)(F)F)Oc2cc(C)ccc2NC1=O (configuration not stated) was read as HCT116 PTEN-null 97.4, HUVEC prolif 384 15.0*, HCT116 bCat-KO 106.4, Fibroblast inh 17.4* and H69AR inhibit 1.5*.
For O=C(CC(C(=O)N1CCc2ccccc21)n1ccnc1)N1CCc2ccccc2C1 (configuration not stated) the results were HCT116 PTEN-null 88.8, HUVEC prolif 384 84.6, HCT116 bCat-KO 96.7, Fibroblast inh 93.7 and H69AR inhibit 63.8.
CN1C(=O)N(C)C2(c3ccccc3)Nn3c(s/c(=C/c4ccccc4)c3=O)=NC12c1ccccc1 (configuration not stated) was read as HCT116 PTEN-null 74.0, HUVEC prolif 384 103.0, HCT116 bCat-KO 64.7, Fibroblast inh 90.7 and H69AR inhibit 38.3*.
For COC(=O)c1ccc(COC(=O)CCC(=O)c2cccs2)cc1 the results were HCT116 PTEN-null 92.1 and HCT116 bCat-KO 84.8.
`CC1CN(c2nc3c(c(=O)n(Cc4ccc(Cl)c(Cl)c4)c(=O)n3C)n2C)CC(C)O1` (configuration not stated) gave HCT116 PTEN-null 57.2, HUVEC prolif 384 90.0, HCT116 bCat-KO 62.8, Fibroblast inh 88.1 and H69AR inhibit 95.5.
`c1ccc(-c2cn3c(n2)-c2ccccc2C3)cc1` gave HCT116 PTEN-null 38.9 and HCT116 bCat-KO 36.7.
`CCC(CC)NC(=O)COC(=O)c1ccc(NS(=O)(=O)c2ccc3c(c2)OCCO3)cc1` gave HCT116 PTEN-null 99.0 and HCT116 bCat-KO 93.3.
CCOC(=O)N1CCN(C(=O)C2CCC(CNS(=O)(=O)c3ccc(Cl)cc3)CC2)CC1 (configuration not stated) was read as HCT116 PTEN-null 104.4, HUVEC prolif 384 96.6, HCT116 bCat-KO 104.2, Fibroblast inh 97.0 and H69AR inhibit 82.3.
Screening CCCCn1c(SCC(=O)c2ccc(OC)cc2OC)nc2cc(S(N)(=O)=O)ccc21 returned HCT116 PTEN-null 93.6, HUVEC prolif 384 113.2, HCT116 bCat-KO 86.5, Fibroblast inh 101.9 and H69AR inhibit 73.0.
`CN(Cc1cccs1)C(=O)CSc1nnnn1C` gave HCT116 PTEN-null 96.9, HUVEC prolif 384 77.5, HCT116 bCat-KO 102.4, Fibroblast inh 97.8 and H69AR inhibit 88.2.
Screening COc1ccc(/C=C\C(=O)CC(O)(c2ccccc2)C(F)(F)F)cc1 (configuration not stated) returned HCT116 PTEN-null 11.0, HUVEC prolif 384 87.2, HCT116 bCat-KO 9.7, Fibroblast inh 87.9 and H69AR inhibit 1.2*.
For Cn1c2ccccc2c(=O)c2c(=O)n(C3CCCCC3)c(-c3cccs3)nc21 the results were HCT116 PTEN-null 13.9, HUVEC prolif 384 53.6, HCT116 bCat-KO 24.8, Fibroblast inh 40.6* and H69AR inhibit 34.2*.
Cc1nc2ccc(S(=O)(=O)NC(C(=O)Nc3nccs3)C(C)C)cc2s1 (configuration not stated) was read as HCT116 PTEN-null 90.5, HUVEC prolif 384 97.7, HCT116 bCat-KO 92.5, Fibroblast inh 98.2 and H69AR inhibit 95.3.
For COc1ccc(-n2c(N)c(C(=O)NCc3ccco3)c3nc4ccccc4nc32)c(OC)c1 the results were HCT116 PTEN-null 72.1, HUVEC prolif 384 68.6, HCT116 bCat-KO 67.1, Fibroblast inh 89.3 and H69AR inhibit 32.5*.
Screening O=C(Nc1ccc2nc(-c3ccc(Br)o3)[nH]c2c1)c1cccs1 returned HCT116 PTEN-null 70.0, HUVEC prolif 384 58.9, HCT116 bCat-KO 84.4, Fibroblast inh 79.0 and H69AR inhibit 38.0*.
`CC1CN(S(=O)(=O)c2cccc(C(=O)OCC(=O)c3cccs3)c2)CC(C)O1` (configuration not stated) gave HCT116 PTEN-null 101.2, HUVEC prolif 384 102.9, HCT116 bCat-KO 97.6, Fibroblast inh 98.0 and H69AR inhibit 108.0.
CCOC(=O)Cc1csc(NC(=S)NC(=O)c2cccc([N+](=O)[O-])c2)n1 was read as HCT116 PTEN-null 105.5 and HCT116 bCat-KO 94.6.
